The record followed here is ChEMBL document CHEMBL1949561, “Synthesis and triplex-forming ability of oligonucleotides bearing 1-substituted 1H-1,2,3-triazole nucleobases” (Bioorg Med Chem, 2011).

What all share (format): nucleic-acid assay
The subject of experiment [1] is Nucleic Acid. The experiment can be described thus: Binding affinity to 5'-GCTAAAAAGATAGAGAGATCG-3'/5'- CGATCTCTCTATCTTTTTAGC-3' double stranded DNA assessed as melting temperature at 1.5 uM in sodium phosphate buffer at pH 7 by UV spectrophotometric analysis. The essentials: (§1)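 UV melting of triplexes between each modified TFO and the 21-bp duplex target, in 7 mM sodium phosphate buffer (pH 7.0), 140 mM KCl and 10 mM MgCl₂. Each oligonucleotide at 1.5 µM final. Absorbance followed at 260 nm from 5 °C to 85 °C, scanned at 0.5 °C/min, to give Tm.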

Experiment [2] has as its system Nucleic Acid. The experiment can be described thus: Binding affinity to5'-GCTAAAAAGACAGAGAGATCG-3'/5'- CGATCTCTCTGTCTTTTTAGC-3' double stranded DNA assessed as melting temperature at 1.5 uM in sodium phosphate buffer at pH 7 by UV spectrophotometric analysis. The essentials:
as §1

Experiment [3] relates to Nucleic Acid. The experiment can be described thus: Binding affinity to 5'-GCTAAAAAGAGAGAGAGATCG-3'/5'- CGATCTCTCTCTCTTTTTAGC-3' double stranded DNA assessed as melting temperature at 1.5 uM in sodium phosphate buffer at pH 7 by UV spectrophotometric analysis. The method, boiled down: as §1
Experiment [4] concerns Nucleic Acid. The experiment can be described thus: Binding affinity to 5'-GCTAAAAAGAAAGAGAGATCG-3'/5'- CGATCTCTCTTTCTTTTTAGC-3' double stranded DNA assessed as melting temperature at 1.5 uM in sodium phosphate buffer at pH 7 by UV spectrophotometric analysis. The method, boiled down: as §1

Take `Cc1cn([C@H]2C[C@H](OP(=O)(O)OC[C@H]3O[C@@H](n4cc(C)c(=O)[nH]c4=O)C[C@@H]3OP(=O)(O)OC[C@H]3O[C@@H](n4cc(C)c(N)nc4=O)C[C@@H]3OP(=O)(O)OC[C@H]3O[C@@H](n4cc(C)c(=O)[nH]c4=O)C[C@@H]3OP(=O)(O)OC[C@H]3O[C@@H](n4cc(C)c(N)nc4=O)C[C@@H]3OP(=O)(O)OC[C@H]3O[C@@H](n4cc(C)c(=O)[nH]c4=O)C[C@@H]3OP(=O)(O)OC[C@H]3O[C@@H](c4cn(-c5cccc(NC(N)=O)c5)nn4)C[C@@H]3OP(=O)(O)OC[C@H]3O[C@@H](n4cc(C)c(=O)[nH]c4=O)C[C@@H]3OP(=O)(O)OC[C@H]3O[C@@H](n4cc(C)c(N)nc4=O)C[C@@H]3OP(=O)(O)OC[C@H]3O[C@@H](n4cc(C)c(=O)[nH]c4=O)C[C@@H]3OP(=O)(O)OC[C@H]3O[C@@H](n4cc(C)c(=O)[nH]c4=O)C[C@@H]3OP(=O)(O)OC[C@H]3O[C@@H](n4cc(C)c(=O)[nH]c4=O)C[C@@H]3OP(=O)(O)OC[C@H]3O[C@@H](n4cc(C)c(=O)[nH]c4=O)C[C@@H]3OP(=O)(O)OC[C@H]3O[C@@H](n4cc(C)c(=O)[nH]c4=O)C[C@@H]3O)[C@@H](COP(=O)(O)O[C@H]3C[C@H](n4cc(C)c(=O)[nH]c4=O)O[C@@H]3CO)O2)c(=O)nc1N`: the Tm in experiment [1] is 17 °C; in experiment [2] it was 22 °C; in experiment [3], under 10 °C; in experiment [4] it was 13 °C.
For `Cc1ccc(-n2cc([C@H]3C[C@H](OP(=O)(O)OC[C@H]4O[C@@H](n5cc(C)c(=O)[nH]c5=O)C[C@@H]4OP(=O)(O)OC[C@H]4O[C@@H](n5cc(C)c(N)nc5=O)C[C@@H]4OP(=O)(O)OC[C@H]4O[C@@H](n5cc(C)c(=O)[nH]c5=O)C[C@@H]4OP(=O)(O)OC[C@H]4O[C@@H](n5cc(C)c(=O)[nH]c5=O)C[C@@H]4OP(=O)(O)OC[C@H]4O[C@@H](n5cc(C)c(=O)[nH]c5=O)C[C@@H]4OP(=O)(O)OC[C@H]4O[C@@H](n5cc(C)c(=O)[nH]c5=O)C[C@@H]4OP(=O)(O)OC[C@H]4O[C@@H](n5cc(C)c(=O)[nH]c5=O)C[C@@H]4O)[C@@H](COP(=O)(O)O[C@H]4C[C@H](n5cc(C)c(=O)[nH]c5=O)O[C@@H]4COP(=O)(O)O[C@H]4C[C@H](n5cc(C)c(N)nc5=O)O[C@@H]4COP(=O)(O)O[C@H]4C[C@H](n5cc(C)c(=O)[nH]c5=O)O[C@@H]4COP(=O)(O)O[C@H]4C[C@H](n5cc(C)c(N)nc5=O)O[C@@H]4COP(=O)(O)O[C@H]4C[C@H](n5cc(C)c(=O)[nH]c5=O)O[C@@H]4COP(=O)(O)O[C@H]4C[C@H](n5cc(C)c(N)nc5=O)O[C@@H]4COP(=O)(O)O[C@H]4C[C@H](n5cc(C)c(=O)[nH]c5=O)O[C@@H]4CO)O3)nn2)cc1`, the Tm in experiment [1] was 13 °C; in experiment [2] it was 21 °C; in experiment [3] it was under 10 °C; in experiment [4] it was under 10 °C.
For the molecule `Cc1cn([C@H]2C[C@H](OP(=O)(O)OC[C@H]3O[C@@H](n4cc(C)c(=O)[nH]c4=O)C[C@@H]3OP(=O)(O)OC[C@H]3O[C@@H](n4cc(C)c(N)nc4=O)C[C@@H]3OP(=O)(O)OC[C@H]3O[C@@H](n4cc(C)c(=O)[nH]c4=O)C[C@@H]3OP(=O)(O)OC[C@H]3O[C@@H](n4cc(C)c(N)nc4=O)C[C@@H]3OP(=O)(O)OC[C@H]3O[C@@H](n4cc(C)c(=O)[nH]c4=O)C[C@@H]3OP(=O)(O)OC[C@H]3O[C@@H](c4cn(-c5ccc(N)cc5)nn4)C[C@@H]3OP(=O)(O)OC[C@H]3O[C@@H](n4cc(C)c(=O)[nH]c4=O)C[C@@H]3OP(=O)(O)OC[C@H]3O[C@@H](n4cc(C)c(N)nc4=O)C[C@@H]3OP(=O)(O)OC[C@H]3O[C@@H](n4cc(C)c(=O)[nH]c4=O)C[C@@H]3OP(=O)(O)OC[C@H]3O[C@@H](n4cc(C)c(=O)[nH]c4=O)C[C@@H]3OP(=O)(O)OC[C@H]3O[C@@H](n4cc(C)c(=O)[nH]c4=O)C[C@@H]3OP(=O)(O)OC[C@H]3O[C@@H](n4cc(C)c(=O)[nH]c4=O)C[C@@H]3OP(=O)(O)OC[C@H]3O[C@@H](n4cc(C)c(=O)[nH]c4=O)C[C@@H]3O)[C@@H](COP(=O)(O)O[C@H]3C[C@H](n4cc(C)c(=O)[nH]c4=O)O[C@@H]3CO)O2)c(=O)nc1N`, the Tm in experiment [1] was 18 °C; in experiment [2], 23 °C; in experiment [3], under 10 °C; in experiment [4], 12 °C.
Taken in the same sequence, the figures for `Cc1cn([C@H]2C[C@H](OP(=O)(O)OC[C@H]3O[C@@H](n4cc(C)c(=O)[nH]c4=O)C[C@@H]3OP(=O)(O)OC[C@H]3O[C@@H](n4cc(C)c(N)nc4=O)C[C@@H]3OP(=O)(O)OC[C@H]3O[C@@H](n4cc(C)c(=O)[nH]c4=O)C[C@@H]3OP(=O)(O)OC[C@H]3O[C@@H](n4cc(C)c(N)nc4=O)C[C@@H]3OP(=O)(O)OC[C@H]3O[C@@H](n4cc(C)c(=O)[nH]c4=O)C[C@@H]3OP(=O)(O)OC[C@H]3O[C@@H](c4cn(C5CCCCC5)nn4)C[C@@H]3OP(=O)(O)OC[C@H]3O[C@@H](n4cc(C)c(=O)[nH]c4=O)C[C@@H]3OP(=O)(O)OC[C@H]3O[C@@H](n4cc(C)c(N)nc4=O)C[C@@H]3OP(=O)(O)OC[C@H]3O[C@@H](n4cc(C)c(=O)[nH]c4=O)C[C@@H]3OP(=O)(O)OC[C@H]3O[C@@H](n4cc(C)c(=O)[nH]c4=O)C[C@@H]3OP(=O)(O)OC[C@H]3O[C@@H](n4cc(C)c(=O)[nH]c4=O)C[C@@H]3OP(=O)(O)OC[C@H]3O[C@@H](n4cc(C)c(=O)[nH]c4=O)C[C@@H]3OP(=O)(O)OC[C@H]3O[C@@H](n4cc(C)c(=O)[nH]c4=O)C[C@@H]3O)[C@@H](COP(=O)(O)O[C@H]3C[C@H](n4cc(C)c(=O)[nH]c4=O)O[C@@H]3CO)O2)c(=O)nc1N` were 12 °C, 20 °C, under 10 °C and under 10 °C.
Regarding `Cc1cn([C@H]2C[C@H](OP(=O)(O)OC[C@H]3O[C@@H](n4cc(C)c(=O)[nH]c4=O)C[C@@H]3OP(=O)(O)OC[C@H]3O[C@@H](n4cc(C)c(N)nc4=O)C[C@@H]3OP(=O)(O)OC[C@H]3O[C@@H](n4cc(C)c(=O)[nH]c4=O)C[C@@H]3OP(=O)(O)OC[C@H]3O[C@@H](n4cc(C)c(N)nc4=O)C[C@@H]3OP(=O)(O)OC[C@H]3O[C@@H](n4cc(C)c(=O)[nH]c4=O)C[C@@H]3OP(=O)(O)OC[C@H]3O[C@@H](c4cn(C56CC7CC(CC(C7)C5)C6)nn4)C[C@@H]3OP(=O)(O)OC[C@H]3O[C@@H](n4cc(C)c(=O)[nH]c4=O)C[C@@H]3OP(=O)(O)OC[C@H]3O[C@@H](n4cc(C)c(N)nc4=O)C[C@@H]3OP(=O)(O)OC[C@H]3O[C@@H](n4cc(C)c(=O)[nH]c4=O)C[C@@H]3OP(=O)(O)OC[C@H]3O[C@@H](n4cc(C)c(=O)[nH]c4=O)C[C@@H]3OP(=O)(O)OC[C@H]3O[C@@H](n4cc(C)c(=O)[nH]c4=O)C[C@@H]3OP(=O)(O)OC[C@H]3O[C@@H](n4cc(C)c(=O)[nH]c4=O)C[C@@H]3OP(=O)(O)OC[C@H]3O[C@@H](n4cc(C)c(=O)[nH]c4=O)C[C@@H]3O)[C@@H](COP(=O)(O)O[C@H]3C[C@H](n4cc(C)c(=O)[nH]c4=O)O[C@@H]3CO)O2)c(=O)nc1N`, the Tm in experiment [1] is 11 °C; in experiment [2] it was 17 °C; in experiment [3], under 10 °C; in experiment [4], under 10 °C.
